Test results taken from ChEMBL document CHEMBL1142109, “Arzanol, an anti-inflammatory and anti-HIV-1 phloroglucinol alpha-Pyrone from Helichrysum italicum ssp. microphyllum” (J Nat Prod, 2007).
pIC50: −log10 of the molar value. Calls of active or inactive are those of the source. The calls are words filed in the database; no cut-off is given here.

Columns and labels:
Homo sapiens = species on record: Homo sapiens; assay: (§1) Inhibition of TNFalpha activated NF-kappaB dependent transactivation of HIV-1 LTR Luc in 5.1 cells; assay type: cell-based
Outline: (§2)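 A T cell line stably carrying HIV-1 LTR-driven luciferase was preincubated with increasing concentrations for 30 min, then stimulated with TNFα (2 ng/mL) for 6 h. Cells were lysed in Tris-phosphate buffer pH 7.8 with Triton X-100. Luciferase was read and normalized to Bradford protein (RLU/µg) after subtracting lysis-buffer background. Results are fold induction over untreated cells, with at least three repeats.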

[1] = system: Human immunodeficiency virus 1; assay: Inhibition of VSV-pseudotyped HIV1 replication in Jurkat T cells; assay type: functional, organism-based
Outline: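 Jurkat T cells (10^6/mL) pretreated 30 min with increasing concentrations before infection with VSV-pseudotyped pNL4-3.Luc.R-E- virus (Env-, Vpr-; stock made in 293T cells), 200 ng HIV-1 gag p24 per culture. After 24 h the cells were washed twice in PBS and luciferase activity in the lysates was read as % of infected untreated cells. Mean ± SD of three independent experiments.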

Monocyte [2] = assay: Inhibition of IL1-beta production in LPS-stimulated human primary monocytes by ELISA; assay type: functional
Outline: (§3)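 Primary monocytes from healthy donors were seeded at (1-2) × 10^6 cells/well at 37 °C/5% CO2. Nonadherent cells were removed and the medium replaced with RPMI-1640 plus 1% human serum. Cells were preincubated with increasing compound concentrations for 30 min, then stimulated with LPS (10 ng/mL) for 24 h. Supernatants were cleared at 10000g for 10 min. Cytokines were measured by ELISA and PGE2 by EIA.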

Monocyte [3] = assay: Inhibition of TNFalpha production in LPS-stimulated human primary monocytes by ELISA; assay type: functional; outline: as §3
Monocyte [4] = assay: Inhibition of IL6 production in LPS-stimulated human primary monocytes by ELISA; assay type: functional; outline: as §3
Monocyte [5] = assay: Inhibition of IL8 production in LPS-stimulated human primary monocytes by ELISA; assay type: functional
Monocyte [6] = assay: Inhibition of PGE2 production in LPS-stimulated human primary monocytes by ELISA; assay type: functional; outline: as §3
[7] = as §1; assay type: cell-based; conditions: Homo sapiens; outline: as §2

Q: For `C=C(COC(C)=O)[C@H]1Oc2ccc(C(C)=O)cc2[C@H]1OC(C)=O`, which Activity (Homo sapiens) is on record?
A: The Activity was “inactive”.

Q: With `C=C(CO)[C@H]1Oc2ccc(C(C)=O)cc2[C@H]1OC(C)=O` as the compound, how does the Activity (Homo sapiens) read?
A: The Activity was “inactive”.

Q: With `CCc1oc(=O)c(Cc2c(O)c(CC=C(C)C)c(O)c(C(C)=O)c2O)c(O)c1C` [ARZANOL] as the compound, how does the Activity [1] read?
A: Its Activity is “Dose-dependent effect”.

Q: What about the pIC50 (Monocyte [2]) of the same compound?
A: Its pIC50 is 5.25.

Q: And the pIC50 (Monocyte [3])?
A: Its pIC50 is 5.04.

Q: What about the pIC50 (Monocyte [4]) of the same compound?
A: Its pIC50 is 4.88.

Q: And the pIC50 (Monocyte [5])?
A: Its pIC50 is 4.66.

Q: What about the pIC50 (Monocyte [6]) of the same compound?
A: Its pIC50 is 4.73.

Q: What about the pIC50 [7] of the same compound?
A: The pIC50 was 5.30.

Q: Which Activity (Homo sapiens) does the source give for `CCC(C)C(=O)C(C)c1oc(=O)c(C)c(O)c1C` (stereo not drawn) here?
A: The Activity was “inactive”.

Q: With `CCc1oc(=O)c(Cc2c(O)c(C)c(CC)oc2=O)c(O)c1C` [HELIPYRONE] as the compound, how does the pIC50 [7] read?
A: Its pIC50 is 5.06.

Q: For `C=C(COC(C)=O)[C@@H]1Cc2cc(C(C)=O)ccc2O1`, which Activity (Homo sapiens) is on record?
A: Its Activity is “inactive”.

Q: For `C=C(CO)[C@@H]1Cc2cc(C(C)=O)ccc2O1`, which Activity (Homo sapiens) is on record?
A: The Activity was “inactive”.
